We go through one molecule from ChEMBL document CHEMBL5154713, “Illuminating a Dark Kinase: Structure-Guided Design, Synthesis, and Evaluation of a Potent Nek1 Inhibitor and Its Effects on the Embryonic Zebrafish Pronephros” (J Med Chem, 2022).

Data set [1] has as its system Tyrosine-protein kinase ABL1 (Homo sapiens), P00519 [Q252H]. Briefly: Inhibition of human Abl Q252H mutant (27 to end residues) assessed as residual activity at 1 uM using EAIYAAPFAKKK as substrate incubated for 40 mins in presence of [gamma 33P]-ATP by radiometric scintillation counting assay relative to control. The method in brief: (§1)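 Commercial radiometric panel of 50 kinases. Each recombinant human kinase was tested at a single compound concentration of 1 μM. ATP was set within 15 μM of the apparent Km for ATP for each kinase. Residual activity is relative to control and is the mean of two independent experiments.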

The species entered for data set [2] is Homo sapiens. The experiment in a line: Inhibition of human full length recombinant CDK1/CyclinB assessed as residual activity at 1 uM using histone H1 as substrate incubated for 40 mins in presence of [gamma 33P]-ATP by radiometric scintillation counting assay relative to control. The essentials: as §1
The target of data set [3] is Mitogen-activated protein kinase 14 (Homo sapiens) (UniProt Q16539). Briefly: Inhibition of recombinant human full length SAPK2a assessed as residual activity at 1 uM using myelin basic protein as substrate measured after 40 mins in presence of [gamma33P]ATP by scintillation counting method relative to control. The essentials: as §1
The nature of data set [4]: Solubility of the compound in E3 medium with DMSO incubated for 24 hrs by DAD-HPLC based shake flask method. The data set is classed as physicochemical. The essentials:
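Shake-flask solubility: saturated solution in E3-medium shaken 24 h at 25 °C, then HPLC-DAD at 280 nm. Concentration read by interpolation from a calibration series of 1–100 μM standards in acetonitrile, prepared from a 10 mM DMSO stock. Triplicate.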

For data set [5], the target named is Platelet-derived growth factor receptor beta (Homo sapiens) (UniProt P09619). Briefly: Inhibition of human PDGFRbeta (557 to end residues) assessed as residual activity at 1 uM using poly(Glu, Tyr) 4:1 as substrate measured after 40 mins in presence of [gamma33P]ATP by scintillation counting method relative to control. The method in brief:
as §1

Data set [6] concerns the target Ephrin type-B receptor 4 (Homo sapiens) (UniProt P54760). Briefly: Inhibition of recombinant human EphB4 (561 to end residues) assessed as residual activity at 1 uM using poly(Glu, Tyr) 4:1 as substrate at 40 mins in presence of [gamma-33ATP] by scintillation counting based radiometry assay relative to control. The method in brief:
as §1

The target in data set [7] is Serine/threonine-protein kinase pim-1 (Homo sapiens) (UniProt P11309). The experiment in a line: Inhibition of human full length recombinant Pim1 assessed as residual activity at 1 uM using KKRNRTLTV as substrate incubated for 40 mins in presence of [gamma 33P]-ATP by radiometric scintillation counting assay relative to control. The essentials: as §1
The target of data set [8] is Serine/threonine-protein kinase Nek2 (Homo sapiens) (UniProt P51955). Briefly: Inhibition of human full length recombinant NEK2 assessed as residual activity at 1 uM using poly(Glu, Tyr) 4:1 as substrate incubated for 40 mins in presence of [gamma 33P]-ATP by radiometric scintillation counting assay relative to control. The essentials:
as §1

Data set [9] deals with Serine/threonine-protein kinase mTOR (Homo sapiens) (UniProt P42345). The experiment in a line: Inhibition of human full length recombinant MTOR assessed as residual activity at 1 uM incubated for 40 mins in presence of [gamma 33P]-ATP by radiometric scintillation counting assay relative to control. The method in brief:
as §1

The target in data set [10] is Phosphatidylinositol 4,5-bisphosphate 3-kinase catalytic subunit alpha isoform (Homo sapiens) (UniProt P42336). The experiment in a line: Inhibition of human full length recombinant PI3Kalpha assessed as residual activity at 1 uM using phosphatidylinositol 4,5-bisphosphate as substrate incubated for 40 mins in presence of ATP by HTRF assay relative to control.
Data set [11] addresses Glycogen synthase kinase-3 beta (Homo sapiens) (UniProt P49841). Briefly: Inhibition of human GSK3beta (2 to end residues) assessed as residual activity using YRRAAVPPSPSLSRHSSPHQS(p) EDEEE as substrate at 1 uM incubated for 40 mins in presence of [gamma 33P]-ATP by radiometric scintillation counting assay relative to control. The essentials: as §1
Data set [12] has as its target Calcium/calmodulin-dependent protein kinase kinase 2 (Homo sapiens) (UniProt Q96RR4). The experiment in a line: Inhibition of human full length CAMKK2 assessed as residual activity at 1 uM using calmodulin as substrate incubated for 40 mins in presence of [gamma 33P]-ATP by radiometric scintillation counting assay relative to control. The essentials: as §1
Data set [13] concerns the target Serine/threonine-protein kinase Nek7 (Homo sapiens) (UniProt Q8TDX7). The experiment in a line: Inhibition of recombinant human NEK7 (2 to end residues) assessed as residual activity at 1 uM using FLAKSFGSPNRAYKK as substrate measured after 40 mins in presence of [gamma33P]ATP by radiometric scintillation counting method relative to control. The essentials: as §1

Data set [14] addresses Phosphatidylinositol 4,5-bisphosphate 3-kinase catalytic subunit delta isoform (Homo sapiens) (UniProt O00329). The experiment in a line: Inhibition of human full length recombinant PI3Kdelta assessed as residual activity at 1 uM using phosphatidylinositol 4,5-bisphosphate as substrate incubated for 40 mins in presence ofATP by HTRF assay relative to control.
The target in data set [15] is Tyrosine-protein kinase ABL1 (Homo sapiens) (UniProt P00519). The experiment in a line: Inhibition of human recombinant ABL (27 to end residues) assessed as residual activity at 1 uM using EAIYAAPFAKKK as substrate incubated for 40 mins in presence of [gamma33P-ATP] by radiometric scintillation counting analysis. The method in brief: as §1
The target of data set [16] is Serine/threonine-protein kinase Chk1 (Homo sapiens) (UniProt O14757). Briefly: Inhibition of human full length recombinant CHK1 assessed as residual activity at 1 uM using KKKVSRSGLYRSPSMPENLNRPR as substrate incubated for 40 mins in presence of [gamma 33P]-ATP by radiometric scintillation counting assay relative to control. The method in brief:
as §1

In data set [17] the target is Eukaryotic elongation factor 2 kinase (Homo sapiens) (UniProt O00418). The experiment in a line: Inhibition of human eEF-2K (2 to end residues) assessed as residual activity at 1 uM using RKKFGESEKTKTKEFL as substrate incubated for 40 mins in presence of [gamma 33P]-ATP by radiometric scintillation counting assay relative to control. The essentials: as §1
Data set [18] concerns the target Serine/threonine-protein kinase PLK3 (Homo sapiens) (UniProt Q9H4B4). The experiment in a line: Inhibition of recombinant human Plk3 (19 to 301 residues) assessed as residual activity at 1 uM using casein as substrate measured after 40 mins in presence of [gamma33P]ATP by radiometric scintillation counting method relative to control. The essentials: as §1

Each structure is given as a SMILES string. In brackets after ≈: the same amount, converted by molar mass.

Calcium/calmodulin-dependent protein kinase kinase 2 (Homo sapiens), sequence (Q96RR4 2-588 limits assumed): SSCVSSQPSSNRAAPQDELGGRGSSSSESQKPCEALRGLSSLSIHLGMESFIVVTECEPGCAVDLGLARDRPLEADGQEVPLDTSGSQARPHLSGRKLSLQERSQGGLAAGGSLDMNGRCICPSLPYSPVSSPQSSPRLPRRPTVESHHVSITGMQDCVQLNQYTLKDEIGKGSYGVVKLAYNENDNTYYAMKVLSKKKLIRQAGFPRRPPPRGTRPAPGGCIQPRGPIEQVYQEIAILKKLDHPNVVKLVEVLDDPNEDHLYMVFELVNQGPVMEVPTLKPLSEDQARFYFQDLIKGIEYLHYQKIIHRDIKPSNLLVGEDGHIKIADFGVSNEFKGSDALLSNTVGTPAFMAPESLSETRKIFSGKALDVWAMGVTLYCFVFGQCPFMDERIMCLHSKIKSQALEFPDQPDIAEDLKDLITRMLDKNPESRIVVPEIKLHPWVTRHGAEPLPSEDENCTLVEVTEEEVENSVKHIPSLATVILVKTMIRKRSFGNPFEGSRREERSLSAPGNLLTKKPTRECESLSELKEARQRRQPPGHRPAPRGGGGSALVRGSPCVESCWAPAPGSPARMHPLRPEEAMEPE
Ephrin type-B receptor 4 (Homo sapiens), sequence (P54760 whole entry): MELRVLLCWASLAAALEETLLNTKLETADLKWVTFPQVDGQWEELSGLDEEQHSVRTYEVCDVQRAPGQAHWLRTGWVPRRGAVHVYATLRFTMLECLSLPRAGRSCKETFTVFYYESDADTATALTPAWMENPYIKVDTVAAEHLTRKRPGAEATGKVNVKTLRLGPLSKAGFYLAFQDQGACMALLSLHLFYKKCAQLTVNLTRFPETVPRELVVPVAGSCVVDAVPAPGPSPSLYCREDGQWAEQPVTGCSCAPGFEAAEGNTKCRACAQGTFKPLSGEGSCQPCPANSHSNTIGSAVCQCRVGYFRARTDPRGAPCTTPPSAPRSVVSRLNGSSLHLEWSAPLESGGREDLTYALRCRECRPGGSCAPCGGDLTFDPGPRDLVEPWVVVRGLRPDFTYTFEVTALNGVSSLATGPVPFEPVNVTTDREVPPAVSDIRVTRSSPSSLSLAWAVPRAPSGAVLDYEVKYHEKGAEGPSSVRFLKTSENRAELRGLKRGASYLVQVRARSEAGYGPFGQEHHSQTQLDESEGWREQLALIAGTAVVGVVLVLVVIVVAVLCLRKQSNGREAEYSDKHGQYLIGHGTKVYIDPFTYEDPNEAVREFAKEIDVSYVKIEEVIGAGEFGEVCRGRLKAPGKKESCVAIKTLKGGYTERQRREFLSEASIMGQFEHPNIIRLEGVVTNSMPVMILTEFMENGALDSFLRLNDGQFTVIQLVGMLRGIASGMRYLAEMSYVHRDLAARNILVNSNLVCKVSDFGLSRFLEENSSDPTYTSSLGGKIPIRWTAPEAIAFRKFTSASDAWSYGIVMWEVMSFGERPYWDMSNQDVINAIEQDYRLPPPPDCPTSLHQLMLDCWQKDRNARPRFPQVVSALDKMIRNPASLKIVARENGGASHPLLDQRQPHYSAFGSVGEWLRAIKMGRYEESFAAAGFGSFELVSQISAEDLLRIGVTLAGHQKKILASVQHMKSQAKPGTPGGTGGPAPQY
Eukaryotic elongation factor 2 kinase (Homo sapiens), sequence (O00418 whole entry, the tested form may be a part): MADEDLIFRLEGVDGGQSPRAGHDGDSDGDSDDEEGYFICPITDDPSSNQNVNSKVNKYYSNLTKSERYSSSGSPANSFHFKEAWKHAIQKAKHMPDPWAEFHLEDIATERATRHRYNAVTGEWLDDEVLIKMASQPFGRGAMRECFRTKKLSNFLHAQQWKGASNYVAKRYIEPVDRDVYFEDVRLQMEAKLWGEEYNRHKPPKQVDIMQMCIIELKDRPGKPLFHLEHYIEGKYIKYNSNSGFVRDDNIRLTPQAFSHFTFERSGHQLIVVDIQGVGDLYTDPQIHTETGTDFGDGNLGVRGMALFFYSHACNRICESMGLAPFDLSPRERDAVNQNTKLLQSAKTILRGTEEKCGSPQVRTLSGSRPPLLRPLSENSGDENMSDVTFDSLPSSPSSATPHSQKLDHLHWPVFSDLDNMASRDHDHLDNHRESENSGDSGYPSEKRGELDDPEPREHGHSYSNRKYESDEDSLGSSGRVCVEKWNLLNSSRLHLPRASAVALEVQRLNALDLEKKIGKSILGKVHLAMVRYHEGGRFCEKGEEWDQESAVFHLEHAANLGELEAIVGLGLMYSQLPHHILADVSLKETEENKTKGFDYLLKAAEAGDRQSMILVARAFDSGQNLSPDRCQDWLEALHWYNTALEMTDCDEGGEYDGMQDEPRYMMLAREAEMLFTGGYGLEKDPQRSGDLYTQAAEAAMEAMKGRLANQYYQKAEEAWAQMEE
Serine/threonine-protein kinase Nek2 (Homo sapiens), sequence (P51955 whole entry): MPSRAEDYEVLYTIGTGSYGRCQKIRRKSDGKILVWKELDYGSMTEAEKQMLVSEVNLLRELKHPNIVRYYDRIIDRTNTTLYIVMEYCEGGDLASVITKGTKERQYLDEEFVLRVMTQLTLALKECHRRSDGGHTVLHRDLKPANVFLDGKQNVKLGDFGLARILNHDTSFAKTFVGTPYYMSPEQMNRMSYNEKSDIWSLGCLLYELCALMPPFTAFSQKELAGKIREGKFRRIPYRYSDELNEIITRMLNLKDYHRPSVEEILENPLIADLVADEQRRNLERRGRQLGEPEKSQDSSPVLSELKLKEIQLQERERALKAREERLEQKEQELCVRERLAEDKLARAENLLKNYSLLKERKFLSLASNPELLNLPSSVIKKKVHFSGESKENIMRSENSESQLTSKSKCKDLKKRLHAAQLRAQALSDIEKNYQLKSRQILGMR
Serine/threonine-protein kinase pim-1 (Homo sapiens), sequence (P11309 whole entry, looked up): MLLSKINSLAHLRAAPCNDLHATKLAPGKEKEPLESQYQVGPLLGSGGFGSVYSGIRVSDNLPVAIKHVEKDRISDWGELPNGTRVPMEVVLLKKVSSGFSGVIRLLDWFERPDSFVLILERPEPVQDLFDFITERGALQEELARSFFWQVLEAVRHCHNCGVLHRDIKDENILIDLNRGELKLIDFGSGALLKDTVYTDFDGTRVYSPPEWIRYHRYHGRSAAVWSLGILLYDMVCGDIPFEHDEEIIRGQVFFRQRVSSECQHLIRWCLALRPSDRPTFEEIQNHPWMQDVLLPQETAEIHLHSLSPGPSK
Serine/threonine-protein kinase PLK3 (Homo sapiens), sequence (Q9H4B4 whole entry, looked up, the tested form may be a part): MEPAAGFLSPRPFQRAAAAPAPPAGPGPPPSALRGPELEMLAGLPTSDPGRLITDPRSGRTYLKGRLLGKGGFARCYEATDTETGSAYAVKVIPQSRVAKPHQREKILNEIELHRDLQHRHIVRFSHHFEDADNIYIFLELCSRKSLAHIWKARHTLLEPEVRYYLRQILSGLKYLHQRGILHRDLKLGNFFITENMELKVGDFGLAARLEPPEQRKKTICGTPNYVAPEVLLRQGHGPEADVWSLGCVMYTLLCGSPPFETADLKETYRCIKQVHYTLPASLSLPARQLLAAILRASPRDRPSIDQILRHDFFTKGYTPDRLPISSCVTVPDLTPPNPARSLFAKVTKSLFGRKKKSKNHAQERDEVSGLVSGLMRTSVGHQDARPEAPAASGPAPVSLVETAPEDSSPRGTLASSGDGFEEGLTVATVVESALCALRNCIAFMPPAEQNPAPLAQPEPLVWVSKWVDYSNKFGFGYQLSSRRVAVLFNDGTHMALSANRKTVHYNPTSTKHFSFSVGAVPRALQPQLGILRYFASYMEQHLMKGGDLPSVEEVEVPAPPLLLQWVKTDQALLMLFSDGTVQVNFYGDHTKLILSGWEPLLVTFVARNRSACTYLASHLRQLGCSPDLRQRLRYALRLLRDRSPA
Glycogen synthase kinase-3 beta (Homo sapiens), sequence (P49841 whole entry, looked up): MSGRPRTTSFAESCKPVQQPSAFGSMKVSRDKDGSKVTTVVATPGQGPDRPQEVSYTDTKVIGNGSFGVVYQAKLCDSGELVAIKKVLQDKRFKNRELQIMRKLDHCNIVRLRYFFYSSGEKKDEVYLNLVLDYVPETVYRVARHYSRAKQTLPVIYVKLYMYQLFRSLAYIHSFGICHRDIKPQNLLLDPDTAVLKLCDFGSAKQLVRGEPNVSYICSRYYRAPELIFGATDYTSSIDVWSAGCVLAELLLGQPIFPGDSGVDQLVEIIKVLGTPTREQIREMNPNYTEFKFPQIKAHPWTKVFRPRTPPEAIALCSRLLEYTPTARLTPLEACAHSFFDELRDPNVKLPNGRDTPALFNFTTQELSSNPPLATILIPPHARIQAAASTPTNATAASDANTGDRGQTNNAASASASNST
Serine/threonine-protein kinase Nek7 (Homo sapiens), sequence (Q8TDX7 whole entry, looked up): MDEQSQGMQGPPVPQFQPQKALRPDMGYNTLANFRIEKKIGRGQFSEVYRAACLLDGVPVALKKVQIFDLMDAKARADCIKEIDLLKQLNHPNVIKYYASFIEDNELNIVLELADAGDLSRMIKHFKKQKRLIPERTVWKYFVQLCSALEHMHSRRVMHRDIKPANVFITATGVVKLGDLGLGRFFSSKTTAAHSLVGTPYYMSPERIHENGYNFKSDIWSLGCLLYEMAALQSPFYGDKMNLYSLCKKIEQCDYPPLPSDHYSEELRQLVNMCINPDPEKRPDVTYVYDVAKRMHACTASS
Mitogen-activated protein kinase 14 (Homo sapiens), sequence (Q16539 whole entry): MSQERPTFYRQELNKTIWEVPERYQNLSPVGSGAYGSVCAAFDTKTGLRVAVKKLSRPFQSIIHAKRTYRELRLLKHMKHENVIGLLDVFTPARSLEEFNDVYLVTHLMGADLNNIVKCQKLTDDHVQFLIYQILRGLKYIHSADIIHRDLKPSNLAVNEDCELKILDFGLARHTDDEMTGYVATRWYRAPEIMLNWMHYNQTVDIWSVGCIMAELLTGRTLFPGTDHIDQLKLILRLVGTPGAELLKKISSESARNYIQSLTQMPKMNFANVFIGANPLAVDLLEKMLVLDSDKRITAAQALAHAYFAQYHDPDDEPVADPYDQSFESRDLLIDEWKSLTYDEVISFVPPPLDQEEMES

Regarding `O=S(=O)(N[C@@H](CO)Cc1c[nH]c2ccccc12)c1ccc(-c2ccnc3[nH]ccc23)cc1`, the Activity in data set [1], in data set [2], in data set [3], in data set [5], in data set [6] and in data set [7] was greater than 75% throughout. In addition, the Activity in data set [8], in data set [9], in [10], in data set [11], in data set [12] and in data set [13] was greater than 75% each time. Further, the Activity in data set [14], in data set [15], in [16], in [17] and in data set [18] was greater than 75% each time. Also, the concentration in solution in data set [4] (solubility at 24 h) came to 13.9 µg/mL (≈ 31.1 µM).
